Results taken from PMC4727981 (Archives of biochemistry and biophysics, 2015).
Several values for one entry are separate records, joined by “and”; a condition that tells them apart may be missing. Identical values can stand only once. Like-named read-outs stand apart in the source and are kept apart here.

How the values were obtained:
human CES1 = target: T1, human CES1 (Homo sapiens, UniProt P23141); format: biochemical; conditions: for kinact/Ki (bimolecular rate constant): linear fit
T1 sequence (P23141 18-566 isoform P23141-3 limits assumed): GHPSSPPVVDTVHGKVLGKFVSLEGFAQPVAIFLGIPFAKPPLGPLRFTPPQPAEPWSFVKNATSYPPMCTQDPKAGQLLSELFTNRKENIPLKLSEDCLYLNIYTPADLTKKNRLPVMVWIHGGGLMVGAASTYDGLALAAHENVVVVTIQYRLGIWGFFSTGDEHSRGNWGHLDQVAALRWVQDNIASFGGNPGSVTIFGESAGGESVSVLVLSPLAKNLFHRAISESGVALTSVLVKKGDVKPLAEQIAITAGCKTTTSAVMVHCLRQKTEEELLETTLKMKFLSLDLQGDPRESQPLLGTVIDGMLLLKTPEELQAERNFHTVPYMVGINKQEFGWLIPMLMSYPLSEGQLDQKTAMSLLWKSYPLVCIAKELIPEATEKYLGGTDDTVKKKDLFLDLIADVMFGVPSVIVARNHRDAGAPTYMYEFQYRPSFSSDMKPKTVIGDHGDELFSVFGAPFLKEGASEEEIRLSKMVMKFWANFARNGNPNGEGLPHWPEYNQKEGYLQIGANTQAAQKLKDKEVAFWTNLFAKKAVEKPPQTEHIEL
Summary of the method: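 Oxon at various concentrations plus 4-MUBA (250 μM) prewarmed 5 min at 37°C. Lysate (0.1 mg/ml final) then starts the reaction. 4-Methylumbelliferone fluorescence ([…]) is followed 45 min, with the mock-lysate signal subtracted. Curves are fit to a single exponential without reactivation to give kobs per concentration. Ki′ is substrate-corrected (Km 227 μM).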

human KIAA1363 [1] = target: T2, human KIAA1363 (Homo sapiens, UniProt Q6PIU2); format: biochemical; conditions: for kreact (calculated reactivation rate constant): calculated with Eqn. 7 / kinact ratio
T2 sequence (Q6PIU2 1-416 isoform Q6PIU2-2): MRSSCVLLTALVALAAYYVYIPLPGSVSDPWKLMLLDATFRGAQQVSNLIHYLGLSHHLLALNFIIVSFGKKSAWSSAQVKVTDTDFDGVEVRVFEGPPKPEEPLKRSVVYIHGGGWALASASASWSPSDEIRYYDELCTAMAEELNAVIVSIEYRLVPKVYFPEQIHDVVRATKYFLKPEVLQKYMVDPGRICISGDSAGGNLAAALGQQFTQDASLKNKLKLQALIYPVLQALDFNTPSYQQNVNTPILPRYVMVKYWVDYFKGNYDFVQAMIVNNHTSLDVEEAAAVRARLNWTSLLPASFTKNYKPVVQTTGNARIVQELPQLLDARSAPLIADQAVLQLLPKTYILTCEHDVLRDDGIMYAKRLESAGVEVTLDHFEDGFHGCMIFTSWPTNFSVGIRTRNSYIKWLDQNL

[2] = test system: KIAA1363 in mouse brain membranes; conditions: cited from earlier work
human KIAA1363 [3] = target: T2, human KIAA1363; experiment: Reactivation of oxon-inhibited KIAA1363 activity after 100-fold dilution; format: biochemical; conditions: CPO 1 μM 15 min, diluted 100-fold, up to 60 min at 37°C
Summary of the method: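 KIAA1363-transfected COS-7 lysate (1 mg/ml protein, 50 mM Tris-HCl pH 7.4) preincubated 15 min at 37°C with 1 μM oxon in ethanol (2% v/v), or ethanol alone as control. Reactions are diluted 1:100 in the same buffer and incubated 60 min at 37°C. Aliquots are taken every 10 min to assay residual 4-MUBA hydrolysis by fluorescence.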

recombinant PON1^R192 = recombinant PON1^R192 ref 30; cited from earlier work
[4] = test system: KIAA1363 in mouse brain membranes; conditions: 1 nM [3H]-CPO, cited from earlier work
recombinant CES1 = recombinant CES1 ref 7; cited from earlier work
recombinant PON1^Q192 = recombinant PON1^Q192 ref 30; cited from earlier work
human KIAA1363 [5] = target: T2, human KIAA1363; format: biochemical; conditions: data not shown
[6] = means of 2–4 independent experiments

SMILES: CCOP(=O)(OCC)Oc1ccc([N+](=O)[O-])cc1 [PO, O,O′-diethyl p-nitrophenyl phosphate]
- kinact/Ki (bimolecular rate constant) (human CES1): 1.5 × 10^6 s^−1M^−1
- kinact, fold lower than kinact for CPO (human KIAA1363 [1]): 7.5 fold
- kinact/Ki (corrected bimolecular rate constant) (human KIAA1363 [1]): 0.4 × 10^6 s^−1M^−1
- ratio kinact/kreact (phosphorylation/dephosphorylation) (human KIAA1363 [1]): 3.4
- kreact (calculated reactivation rate constant) (human KIAA1363 [1]): 0.0003 s⁻¹
- kinact (human KIAA1363 [1]; [6]): 0.00092 s⁻¹

SMILES: CCOP(=O)(OCC)Oc1nc(Cl)c(Cl)cc1Cl [CPO, O,O′-Diethyl 3,5,6-trichloro-2-pyridyl phosphate]
- kinact/Ki (bimolecular rate constant) (human CES1): 6.7(±4.2) × 10^6 s^−1M^−1
- kinact/Ki (human CES1; representative graph Fig. 6B, assuming Ki ≫ [I]): 2.5 × 10^6 s^−1M^−1
- hydrolysis (turnover) of CPO by KIAA1363 ([2]; 1 nM CPO, 60 min ref 9): 100%
- hydrolysis of CPO by KIAA1363 ([2]; 60 min incubation ref 9): hydrolyzed completely
- hydrolysis of 1 nM [3H]-CPO by brain membranes from wildtype mice ([2]; 60 min incubation ref 10): completely hydrolyzed
- kreact determined by dilution approach (human KIAA1363 [3]): 0.00038 s⁻¹
- catalytic efficiency for hydrolysis of CPO (recombinant PON1^R192): 150000 M⁻¹ s⁻¹
- added CPO covalently bound to KIAA1363 ([4]; 5 min ref 10): 48 mol %
- added CPO present as diethylphosphoryl (non-aged) adduct ([4]; 5 min ref 10): 44 mol %
- added CPO present as monoethylphosphoryl (aged) adduct ([4]; 5 min ref 10): 4 mol %
- CPO completely hydrolyzed to trichloropyridinol and diethylphosphate ([4]; 60 min ref 10): 75 mol %
- added CPO as covalent phosphoryl adduct on KIAA1363 ([4]; 60 min ref 10): 25 mol %
- added CPO present as diethylphosphoryl adduct ([4]; 60 min ref 10): 13 mol %
- added CPO present as monoethylphosphoryl adduct ([4]; 60 min ref 10): 12 mol %
- corrected kinact/Ki, fold higher than for PO (human KIAA1363 [1]): ~ 10 fold
- kinact/Ki (corrected bimolecular rate constant) (human KIAA1363 [1]): 4.4(±0.4) × 10^6 s^−1M^−1
- ratio kinact/kreact (phosphorylation/dephosphorylation) (human KIAA1363 [1]): 16
- kreact (calculated reactivation rate constant) (human KIAA1363 [1]): 0.0004 s⁻¹ and 0.00043 ± 0.00019 s⁻¹
- kinact (human KIAA1363 [1]; [6]): 0.0069 ± 0.0007 s⁻¹
- kinact (human KIAA1363 [1]; representative graph Fig. 6A): 0.0062 s⁻¹
- kinact/Ki (recombinant CES1): ~ 10^7 s^−1M^−1
- catalytic efficiency for hydrolysis of CPO (recombinant PON1^Q192): 90000 M⁻¹ s⁻¹

SMILES: CCCCCCCC/C=C\CCCCCCCC(=O)O[C@H]1CC[C@@]2(C)C(=CC[C@H]3[C@@H]4CC[C@H]([C@H](C)CCCC(C)C)[C@@]4(C)CC[C@@H]32)C1 [cholesteryl oleate]
- hydrolysis by KIAA1363 (human KIAA1363 [5]): could not detect any activity

SMILES: CCCCCCCC/C=C\CCCCCCCC(=O)Oc1ccc2c(C)cc(=O)oc2c1 [4-methylumbelliferyl oleate]
- hydrolysis by KIAA1363 (human KIAA1363 [5]): could not detect any activity
